Only some compounds are listed: those with a hit (about 5.5% of all), similar ones and a draw of the others.
Yeast growth inh = yeast BB579 growth reduction in restrictive medium; S. cerevisiae BB579 growth, OD615, 48 h; inhibition, % at 10 µM; hit rate 0.51% among 140,000; AID 804;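 active = inhibition above a set limit, 3 SD over the mean compound inhibition, cut at about 44% in these data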
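System: Saccharomyces cerevisiae DeaD strain BB579, replicative lifespan model yeast | Buffer or medium: Restrictive glucose-based CSMM-D medium | Times: 4 h preincubation and 48 h exposure at 30 °C | Detection: OD615 turbidity measurement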
WT yeast gro inh = growth inhibition of WT yeast, mitochondrial fusion screen; inhibition, % at 10 µM; hit rate 2.1% among 190,000; mitochondrial fusion phenotypic screen, WT strain; AID 1362; in the data active = inhibition above about 58%; tested in S. cerevisiae
Yeast lifespan up = yeast lifespan extension; S. cerevisiae growth with nicotinamide, OD615; deaD strain in restrictive glucose medium; inhibition of the nicotinamide effect, % at 10 µM; hit rate 0.68% among 130,000; AID 775;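 active = inhibition above a set limit, placed 3 SD over the median of all compounds, cut at about 26% in these data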;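 also: 0% = nicotinamide-treated wells and 100% = cells grown without nicotinamide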
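Buffer or medium: CSMM-D glucose medium, restrictive; test system: modified budding yeast, DeaD strain; compound: single dose 10 µM compound, 0.25% DMSO; schedule: culture preincubation 4 h, compound exposure 48 h, both 30 °C; detection: optical density (absorbance) at 615 nm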
KCC2 mod = modulates chloride dependent transport by human KCC2. KCC2 cells, thallium flux FluoZin-2 fluorescence. Q9H2X9. B-score of Tl+ flux slope (higher = more flux/activation; lower = inhibition) at 10 µM. hit rate 2.2% among 190,000;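 active = thallium flux slope and its plate-corrected score both differing from the plate sample mean at a set confidence after two filtering rounds, in either direction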;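 also: slope of fluorescence scaled to starting intensity during 10 to 20 s after thallium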
Target sequence (Q9H2X9 whole entry, looked up): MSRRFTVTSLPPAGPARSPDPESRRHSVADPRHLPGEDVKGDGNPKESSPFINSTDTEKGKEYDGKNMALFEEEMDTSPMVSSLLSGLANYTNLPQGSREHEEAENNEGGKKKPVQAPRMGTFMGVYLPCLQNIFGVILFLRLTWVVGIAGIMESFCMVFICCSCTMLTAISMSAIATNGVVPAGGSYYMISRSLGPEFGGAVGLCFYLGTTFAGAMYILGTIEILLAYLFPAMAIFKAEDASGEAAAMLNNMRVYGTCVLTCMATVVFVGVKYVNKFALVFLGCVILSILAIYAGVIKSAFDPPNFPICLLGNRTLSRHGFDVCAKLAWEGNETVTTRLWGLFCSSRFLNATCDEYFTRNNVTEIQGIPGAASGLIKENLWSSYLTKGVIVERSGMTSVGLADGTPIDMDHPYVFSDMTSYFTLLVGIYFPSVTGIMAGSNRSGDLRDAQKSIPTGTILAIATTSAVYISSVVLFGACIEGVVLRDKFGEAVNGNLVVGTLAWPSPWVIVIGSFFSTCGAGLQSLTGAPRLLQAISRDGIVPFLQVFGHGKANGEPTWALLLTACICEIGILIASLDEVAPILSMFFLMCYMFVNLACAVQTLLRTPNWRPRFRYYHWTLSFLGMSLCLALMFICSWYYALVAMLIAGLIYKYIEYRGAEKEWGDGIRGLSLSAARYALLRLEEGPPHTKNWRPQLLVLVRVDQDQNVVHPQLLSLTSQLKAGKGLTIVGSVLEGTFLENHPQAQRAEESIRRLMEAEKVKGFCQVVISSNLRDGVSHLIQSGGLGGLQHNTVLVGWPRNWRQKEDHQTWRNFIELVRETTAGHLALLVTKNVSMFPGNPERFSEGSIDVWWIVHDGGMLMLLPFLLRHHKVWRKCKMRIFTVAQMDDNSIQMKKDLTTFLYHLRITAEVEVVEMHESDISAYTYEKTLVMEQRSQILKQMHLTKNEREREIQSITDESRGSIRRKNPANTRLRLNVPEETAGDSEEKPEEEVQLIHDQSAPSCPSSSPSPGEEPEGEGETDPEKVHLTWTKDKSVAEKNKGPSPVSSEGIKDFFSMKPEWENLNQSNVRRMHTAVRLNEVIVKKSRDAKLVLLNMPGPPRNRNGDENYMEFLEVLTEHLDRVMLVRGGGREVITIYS
RAM inhibit = inhibitors of the yeast RAM network | S. cerevisiae dse1pr::URA3 reporter, 5-FOA growth OD615, 2 d; analog-sensitive cbk1-as2 kinase mutant strain | inhibition, % at 50 µM | hit rate 1.8% among 190,000 | AID 868;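 active = inhibition above a set limit, 3 SD over mean compound inhibition, cut at about 8.4% in these data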;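 also: 0% = DMSO-only wells with no growth and 100% = 10 µM 1-NA-PP1 full growth; inhibition rescues growth on 5-FOA so higher OD means more RAM inhibition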
Starred values were filed as active, the others as inactive; / = not tested or not shown.

SMILES	Yeast growth inh	WT yeast gro inh	Yeast lifespan up	KCC2 mod	RAM inhibit
CCCCOC(=O)n1c(=S)oc2cc(Cl)ccc21	98*	32	-23	1.2	-1
Cc1cccc(N2CCN(C(=O)Cc3ccc(-n4c(=O)[nH]c5ccsc5c4=O)cc3)CC2C)c1 (configuration not stated)	-7	2	2	0.045	1
CCOc1ccc(NC(=O)C2CC(=O)N(C(C)C)C2)cc1 (configuration not stated)	-46	63*	-20	-0.42	1
CCOC(=O)C1(Cc2cccc(F)c2)CCN(C(=O)Cn2cnnn2)CC1	/	/	/	-1	/
CC(C)C(=O)O/N=C(\N)c1ccc(Oc2ccc(Cl)cc2)c([N+](=O)[O-])c1	/	/	/	0.12	/
C=C(C)C1CC=C(C)/C(=N/NC(=O)c2ccc(NC(=O)c3cccc(C)c3)cc2)C1 (configuration not stated)	-10	27	-11	1.2	0
COCCCn1c(SCC(=O)NC(C)(C)C)nnc1-c1ccccc1	-39	66*	-8	-0.69	1
CC1C/C(=N\NC(=O)c2ccc(NS(=O)(=O)c3ccc(Br)cc3)cc2)CC(C)(C)C1 (configuration not stated)	-57	1	2	-0.39	0
Cc1ccc(C[n+]2cccc(-c3ccccc3)c2)c(C)c1	-40	-8	8	0.34	2
Fc1ccc(/C=N/n2c(-c3cccs3)n[nH]c2=S)cc1	4	8	-6	/	1
O=C1C2C3C=CC(C4CC34)C2C(=O)N1Cc1ccco1 (configuration not stated)	-36	-22	8	0.0035	1
COc1ccc(C(=O)N=S2CCN(C(=O)c3ccc(Cl)cc3)CC2)cc1	/	/	/	0.072	/
O=C(Nc1ccc([N+](=O)[O-])cc1)Nc1ccc(N2CCOCC2)c2nonc12	/	79*	/	-0.0093	1
COc1ccc(OCC(=O)Nc2ccccc2O)cc1	-30	7	-8	-0.065	0
N/C(=N/O)c1ccccc1N1CCC(Cc2ccccc2)CC1	/	70*	/	-3.1	0
O=C(Nc1ccc(Oc2cccc3ccccc23)cc1)c1ccco1	-27	79*	-20	-1.6	9.2*
CC1=C/C(=N\OS(=O)(=O)c2ccccc2)C(C(C)C)=CC1=O	100*	98	-12	-2.1	0
CNC(=O)N(O)C1N(c2ccccc2)C(=S)SC1(C)C (configuration not stated)	-44	-5	0	1.2	3
N#C/C(=C/c1cn(-c2ccccc2)nc1-c1cccc(OCc2ccccc2)c1)C(=O)NCCCn1ccnc1	-22	12	0	1.1	8
COc1ccc(/C=N/N(C(C)=O)c2nc(-c3ccc(C)cc3)cs2)cc1	-74	3	-1	0.22	9.3*
Cc1nn2c(-c3cccc(NC(=O)CSc4nc5ccccc5o4)c3)nnc2c2ccccc12	-28	-1	-23	2	5
CC(C)(C)C1CCC(=NOC(=O)c2ccc(F)cc2)CC1 (configuration not stated)	/	98*	/	0.085	-2
COc1ccc(-c2nnc3sc(CCN4C(=O)c5ccccc5C4=O)nn23)cc1	-6	3	-3	/	9.4*
Cc1cc(C(=O)NNC(=O)Nc2ccc(Cl)cc2)no1	/	/	/	-0.96	/
Cc1onc(-c2ccccc2Cl)c1C(=O)Nc1nnc(-c2ccc(F)cc2)s1	-16	51	-7	-0.41	2
SMILES	Yeast growth inh	WT yeast gro inh	Yeast lifespan up	KCC2 mod	RAM inhibit
CCc1ccc(/C=C2\SC(=S)N(CCC(=O)NC3=NCCS3)C2=O)cc1	/	0	/	-0.66	9.3*
Cc1cc(C)nc(N2CCN(C(=O)CCC(=O)Nc3nnc(C(C)C)s3)CC2)n1	/	/	/	2	/
S=C1NCCc2ccc(Cl)cc2C1c1ccccc1 (configuration not stated)	-31	71*	/	-0.18	0
CC(C)(C)c1ccc(Cn2cnc(-c3ccc([N+](=O)[O-])cc3)c2)cc1	-36	19	0	0.33	0
c1ccc(Cc2nnc(-c3ccccc3)o2)cc1	-40	0	-16	14*	1
CC12C(=O)N(Cc3ccco3)C(=O)C1C1c3ccccc3C2c2ccccc21 (configuration not stated)	0	8	-10	-1.5	5
CC1(C)OC(=O)N(c2ccccc2)C12C=Cc1c(ccc3ccccc13)O2 (configuration not stated)	-27	78*	/	-2	4
O=C(CN(c1cccc([N+](=O)[O-])c1)S(=O)(=O)c1ccccc1)N(Cc1ccccc1)Cc1ccccc1	-14	13	-6	-1.5	8.6*
Cc1ccc(NS(=O)(=O)c2ccc3[nH]c(=O)[nH]c3c2)c(C)c1	/	-12	/	0.046	0
O=C(c1ccc(Cl)cc1)c1c[nH]c(C(=O)C(Cl)(Cl)Cl)c1	84*	82*	-22	-1	0
Cc1c(NC(=S)NC(=O)c2sc3ccccc3c2Cl)cccc1C(=O)O	/	-3	/	-2.7	1
Cc1cc(=O)[nH]c(SCC(=O)Nc2ccc(F)cc2)c1C#N	/	-10	/	0.008	1
CCOC(=O)c1cccc(COC(=O)c2cccc(-c3nnc(-c4ccccc4)o3)c2)c1	-14	12	0	0.2	8.9*
CC(C)c1ccc(S(=O)(=O)c2ccc(NN)cc2)cc1	/	69*	/	-0.87	2
CCOC(=O)c1c(NC(=O)CSc2ncnc3ccccc23)sc(C)c1C	-39	-17	1	-1.1	8.9*
Cn1cccc1CC(=O)NNC(=S)Nc1ccc(Cl)cc1Cl	-10	9	-4	-0.48	2
COc1cccc2sc(Nc3nc(-c4ccccn4)cs3)nc12	88*	63*	-4	/	-1
CCCC1COC(Cn2cncn2)(c2ccc(C)cc2)O1 (configuration not stated)	94*	-46	-20	/	-1
COc1ccc(Cn2c(-c3ccc(C)cc3)nc3c(c(=O)c4ccccc4n3C)c2=O)cc1	-28	1	5	0.86	9.9*
O=C(COC(=O)C1(c2ccc(Cl)cc2)CCCC1)Nc1ncc(C(F)(F)F)cc1Cl	-54	68*	3	-0.74	8.9*
O=C(Nc1ccc(N2CCOCC2)c(Cl)c1)c1ccccc1F	16	5	-12	1.1	0
Oc1ccccc1CNc1ccc(Br)cn1	-24	-2	-16	20*	0
CCCCNC(=S)N1CCn2cccc2C1c1ccc(F)cc1 (configuration not stated)	/	61*	/	1	3
NCCOc1ccc(C23CC4CC(CC(C4)C2)C3)cc1	/	97*	/	0.31	-1
Cc1ccc(S(C)(=O)=N/C=C2\C(=O)c3sccc3N(C)S2(=O)=O)cc1 (configuration not stated)	/	/	/	-1.9	/
CCN(c1ccccc1)S(=O)(=O)c1ccc(Cl)c(NC(=O)CN2C(=O)NC3(CCCC3)C2=O)c1	/	/	/	-0.21	/
CN(C(=S)SCc1ccccc1)C1CCS(=O)(=O)C1 (configuration not stated)	/	1	/	0.25	1
